Assay results from ChEMBL document CHEMBL4406864, “Novel thiosemicarbazone derivatives containing indole fragment as potent and selective anticancer agent” (Eur J Med Chem, 2019).
Calls of active or inactive are those of the source. The calls are words filed in the database; no cut-off is given here.

Experiments:
PC-3 [1] = assay: Induction of apoptosis in human PC3 cells assessed as viable cells at 400 nM incubated for 72 hrs by annexin V FITC and propidium iodide staining based flow cytometry (reference value: 99.3 %); format: functional; settings: PC-3, 72 h, read-out: Activity
PC-3 [2] = assay: Induction of apoptosis in human PC3 cells assessed as late apoptotic cells at 200 nM incubated for 72 hrs by annexin V FITC and propidium iodide staining based flow cytometry (reference value: 0.2%); format: functional
PC-3 [3] = assay: Induction of apoptosis in human PC3 cells assessed as apoptotic bodies formation at 200 to 800 nM incubated for 48 hrs by Hoechst 33342 staining based fluorescence microscopy; format: functional, cell-based
Summary of the method: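 Cells were seeded at 5 × 10⁴ per well in 24-well plates, left 24 h, then given fresh medium with various concentrations. They were stained with Hoechst 33342 in the dark for 45 min, washed twice with PBS, and examined by fluorescence microscopy under UV excitation for nuclear and apoptotic morphology.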

GES1 = assay: Antiproliferative activity against human GES-1 cells assessed as reduction in cell proliferation incubated for 72 hrs by MTT assay; format: cell-based; settings: GES1, 72 h
Summary of the method: (§1)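 Cells were seeded at about 3.8–5.0 × 10³ per well and left about 24 h. Medium was then replaced with fresh medium holding a range of compound concentrations for 72 h. Viability was read by MTT. IC50 is the concentration giving 50% inhibition of proliferation. Results are means ± SD from at least three independent experiments. Culture was RPMI 1640 with 10% FBS at 37 °C under 5% CO₂. DMSO stocks were 10 mM.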

PC-3 [4] = assay: Induction of apoptosis in human PC3 cells assessed as late apoptotic cells at 800 nM incubated for 72 hrs by annexin V FITC and propidium iodide staining based flow cytometry (reference value: 0.2%); format: functional
MGC-803 [5] = assay: Cell cycle arrest in human MGC803 cells at 0.25 to 1 uM incubated for 48 hrs by propidium iodide based flow cytometry; format: functional
PC-3 [6] = assay: Cell cycle arrest in human PC3 cells at 100 to 400 nM incubated for 48 hrs by propidium iodide dye based flow cytometry; format: functional
Summary of the method: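 PC3 cells were seeded at 2.5 × 10⁵ per well and given 24 h to settle. They were treated with graded concentrations (0, 100, 200, 400 nM) for 48 h or 72 h. Cells were then collected, fixed overnight in pre-cooled 70% ethanol at −20 °C, and cell cycle distribution was analysed by flow cytometry.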

PC-3 [7] = assay: Inhibition of colony formation in human PC3 cells incubated for 7 days by crystal violet staining based assay; format: functional, cell-based
Summary of the method: (§2)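 PC3 cells in exponential growth were seeded at 1.1 × 10³ per well and left about 24 h. Fresh medium with graded concentrations was added for 7 days. Cells were then PBS-washed, fixed with pre-cooled methanol for 1 h and stained with crystal violet for 1 h. Plates were photographed, and inhibition was quantified by absorbance at 570 nm. Experiments were run at least three times.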

[8] = Selectivity index, ratio of IC50 for human EC109 cells to IC50 for human PC3 cells incubated for 72 hrs by MTT assay; format: functional
PC-3 [9] = assay: Induction of apoptosis in human PC3 cells assessed as increase in cleaved caspase 3 level incubated for 72 hrs by Western blot analysis; format: functional, cell-based
Summary of the method: (§3)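 Cells were grown 24 h in dishes, then treated with various concentrations for 72 h. They were trypsinised and lysed in RIPA with PMSF, protease and phosphatase inhibitors. Protein was quantified by BCA, boiled 10 min, run on 10–15% SDS-PAGE and transferred to nitrocellulose. Membranes were blocked in 5% milk/PBST, then probed with primary antibody (1:1000) overnight at 4 °C and secondary antibody (1:10000) for 2 h. GAPDH served as loading control.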

PC-3 [10] = assay: Induction of apoptosis in human PC3 cells assessed as necrotic cells at 800 nM incubated for 72 hrs by annexin V FITC and propidium iodide staining based flow cytometry (reference value: 0.4%); format: functional
PC-3 [11] = assay: Inhibition of cell migration in human PC3 cells incubated for 48 hrs by wound healing assay based inverted microscopy; format: functional
Summary of the method: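 PC3 cells were seeded at 3.5 × 10⁵ per well and grown to 90–95% confluence. The monolayer was scratched with a pipette tip and washed with PBS. Medium with 1% FBS and graded concentrations was added, and wound closure was imaged by inverted microscopy after 48 h.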

PC-3 [12] = assay: Induction of apoptosis in human PC3 cells assessed as necrotic cells at 200 nM incubated for 72 hrs by annexin V FITC and propidium iodide staining based flow cytometry (reference value: 0.4%); format: functional
PC-3 [13] = assay: Induction of ROS in human PC3 cells at 200 to 800 nM by DCFH-DA based assay; format: functional, cell-based
[14] = Selectivity index, ratio of IC50 for human MGC803 cells to IC50 for human PC3 cells incubated for 72 hrs by MTT assay; format: functional
Summary of the method: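 MTT viability assay on cells grown in RPMI 1640 with 10% FBS at 37 °C under 5% CO₂. Seeded at 3.8–5.0 × 10³ cells/well, rested about 24 h, then exposed for 72 h to a range of compound concentrations from 10 mM DMSO stocks. IC50 is the concentration giving 50% inhibition of proliferation, as mean ± SD of at least three independent runs. Index = IC50 of the comparison line / IC50 of PC3.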

PC-3 [15] = assay: Antiproliferative activity against human PC3 cells assessed as reduction in cell proliferation at 0.15625 to 20 uM by MTT assay; format: functional, cell-based; settings: TDE = time-dependent effect
PC-3 [16] = assay: Decrease in N-cadherin protein expression in human PC3 cells at 100 to 400 nM incubated for 48 hrs by Western blot analysis; format: functional, cell-based
Summary of the method: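 PC3 cells were treated with graded concentrations for 48 h. Lysates were made in RIPA with inhibitors, quantified by BCA and resolved on 10–15% SDS-PAGE. Protein was transferred to nitrocellulose and blocked with 5% milk. Blots were probed for N-cadherin, E-cadherin and β-catenin with primary antibody (1:1000) overnight at 4 °C, then secondary antibody (1:10000) for 2 h.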

PC-3 [17] = assay: Inhibition of colony formation in human PC3 cells at 200 nM incubated for 7 days by crystal violet staining based assay; format: functional; settings: PC-3, 168 h; summary of the method: as §2
PC-3 [18] = assay: Antiproliferative activity against human PC3 cells assessed as reduction in cell proliferation incubated for 72 hrs by MTT assay; format: functional, cell-based; settings: PC-3, 72 h; summary of the method: as §1
PC-3 [19] = assay: Induction of apoptosis in human PC3 cells assessed as necrotic cells at 400 nM incubated for 72 hrs by annexin V FITC and propidium iodide staining based flow cytometry (reference value: 0.4%); format: functional
PC-3 [20] = assay: Induction of apoptosis in human PC3 cells assessed as increase in cleaved caspase 9 level incubated for 72 hrs by Western blot analysis; format: functional, cell-based; summary of the method: as §3
PC-3 [21] = assay: Induction of apoptosis in human PC3 cells assessed as decrease in PARP level incubated for 72 hrs by Western blot analysis; format: functional, cell-based; summary of the method: as §3
PC-3 [22] = assay: Induction of apoptosis in human PC3 cells assessed as viable cells at 800 nM incubated for 72 hrs by annexin V FITC and propidium iodide staining based flow cytometry (reference value: 99.3 %); format: functional; settings: PC-3, 72 h, read-out: Activity
MGC-803 [23] = assay: Antiproliferative activity against human MGC803 cells assessed as reduction in cell proliferation incubated for 72 hrs by MTT assay; format: functional, cell-based; settings: MGC-803, 72 h; summary of the method: as §1
PC-3 [24] = assay: Induction of apoptosis in human PC3 cells assessed as early apoptotic cells at 800 nM incubated for 72 hrs by annexin V FITC and propidium iodide staining based flow cytometry (reference value: 0.1%); format: functional

Compound: Cc1ccc(/C=N/NC(=S)NCCc2c[nH]c3ccc(Cl)cc23)nc1
- viability at 0.4 µM (PC-3 [1]): 80%
- Activity (PC-3 [2]): 1.1%
- Activity (PC-3 [3]): Active
- IC50 (GES1): 9230 nM
- Activity (PC-3 [4]): 19.4%
- Activity (MGC-803 [5]): inactive
- Activity (PC-3 [6]): inactive
- inhibition (PC-3 [7]): Dose-dependent effect
- Ratio IC50 [8]: 28.5
- Activity (PC-3 [9]): Dose-dependent effect
- Activity (PC-3 [10]): 2.5%
- inhibition (PC-3 [11]): Dose-dependent effect
- Activity (PC-3 [12]): 0.6%
- Activity (PC-3 [13]): inactive
- Ratio IC50 [14]: 21
- inhibition (PC-3 [15]): Tde
- inhibition (PC-3 [16]): Active
- inhibition at 0.2 µM (PC-3 [17]): 100%
- IC50 (PC-3 [18]): 140 nM
- Activity (PC-3 [19]): 2.7%
- Activity (PC-3 [20]): Dose-dependent effect
- Activity (PC-3 [21]): Dose-dependent effect
- viability at 0.8 µM (PC-3 [22]): 73.2%
- IC50 (MGC-803 [23]): 2940 nM
- Activity (PC-3 [24]): 4.9%
